Test results reported in ChEMBL document CHEMBL1124547, “Prodrugs of the selective antiherpesvirus agent 9-[4-hydroxy-3-(hydroxymethyl)but-1-yl]guanine (BRL 39123) with improved gastrointestinal absorption properties” (J Med Chem, 1989).
In brackets after ≈: the same amount, converted by molar mass.

tested on: not listed separately; assay: Aqueous solubility at 25 degrees Centigrade; assay type: physicochemical; conditions: water; read-out: S

Structure (SMILES) | solubility [mg/mL]
Nc1nc2c(ncn2CCC(CO)CO)c(=O)[nH]1 [PENCICLOVIR] | 3 (≈ 11.8 mM)
CC(=O)OCC(CCn1cnc2c(O)nc(N)nc21)COC(C)=O | 6.7 (≈ 19.9 mM)

Further lines, results first:

solubility [mg/mL] | Structure (SMILES)
19 (≈ 54.4 mM) | CCC(=O)OCC(CCn1cnc2cnc(N)nc21)COC(=O)CC
120 (≈ 506 mM) | Nc1ncc2ncn(CCC(CO)CO)c2n1 [6-DEOXY PENCICLOVIR]
> 300 | CC(=O)OCC(CCn1cnc2cnc(N)nc21)COC(C)=O [FAMCICLOVIR]
1.2 (≈ 3.28 mM) | CCC(=O)OCC(CCn1cnc2c(O)nc(N)nc21)COC(=O)CC

tested on: Mus musculus; assay: Concentration of 2-Amino-9-(4-hydroxy-3-hydroxymethyl)but-1-yl)purine in blood of mice after 1 hours upon oral administration; assay type: functional, organism-based; conditions: not given
In short: (§1)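 Single oral gavage dose of 0.2 mmol/kg in 0.1 mL 1% (carboxymethyl)cellulose to female Balb/c mice (20 g), fasted 18 h. Heparinized cardiac-puncture blood was taken at 0.25, 1 and 3 h, pooled equally from three mice per time point, and deproteinized with an equal volume of 16% TCA. Supernatant was neutralized with NaHCO3 and run on C18 HPLC in duplicate in 5 mM KH2PO4. The 2-aminopurine was read at 310 nm; detection limit 1 μM.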

Structure (SMILES) | Concentration [µM]
CC1(C)OCC(CCn2cnc3cnc(N)nc32)CO1 | 4
Nc1ncc2ncn(CCC(CO)COP(=O)(O)O)c2n1 (stereo unspecified) | 8

tested on: Mus musculus; assay: Concentration of 9-[4-Hydroxy-3-(hydroxymethyl)but-1-yl)guanine in blood of mice after 1 hour upon oral administration; assay type: functional, organism-based; conditions: not given
In short: (§2)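 Female Balb/c mice (20 g), food withheld 18 h, got one oral gavage dose of 0.2 mmol/kg in 0.1 mL 1% (carboxymethyl)cellulose. Blood was drawn by heparinized cardiac puncture at 0.25, 1 and 3 h, with three mice pooled per time point. It was treated with an equal volume of 16% TCA, centrifuged and NaHCO3-neutralized. The guanine analyte was measured by C18 HPLC at 254 nm in duplicate.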

Structure (SMILES) | Concentration [µM]
Nc1nc(O)c2ncn(CCC(CO)CO)c2n1 | 4
Nc1nc(OCc2ccccc2)c2ncn(CCC(CO)CO)c2n1 | 2.1
CCC(=O)OCC(CCn1cnc2cnc(N)nc21)COC(=O)CC | 26
Nc1ncc2ncn(CCC(CO)CO)c2n1 [6-DEOXY PENCICLOVIR] | 13
CC(=O)OCC(CCn1cnc2cnc(N)nc21)COC(C)=O [FAMCICLOVIR] | 17
CC1(C)OCC(CCn2cnc3cnc(N)nc32)CO1 | 11
Nc1ncc2ncn(CCC(CO)COP(=O)(O)O)c2n1 (stereo unspecified) | 17

tested on: Mus musculus; assay: Concentration of 9-[4-Hydroxy-3-(hydroxymethyl)but-1-yl)guanine in blood of mice after 3 hour upon oral administration; assay type: functional, organism-based; conditions: not given; in short: as §2

Structure (SMILES) | Concentration [µM]
Nc1ncc2ncn(CCC(CO)COP(=O)(O)O)c2n1 (stereo unspecified) | 5.2

tested on: Mus musculus; assay: Concentration of 2-Amino-9-(4-hydroxy-3-hydroxymethyl)but-1-yl)purine in blood of mice after 1 hour upon oral administration; assay type: functional, organism-based; conditions: not given; in short: as §1

Structure (SMILES) | Concentration [µM]
Nc1nc(OCc2ccccc2)c2ncn(CCC(CO)CO)c2n1 | 2
CCC(=O)OCC(CCn1cnc2cnc(N)nc21)COC(=O)CC | 9
Nc1ncc2ncn(CCC(CO)CO)c2n1 [6-DEOXY PENCICLOVIR] | 4
CC(=O)OCC(CCn1cnc2cnc(N)nc21)COC(C)=O [FAMCICLOVIR] | 3

tested on: not listed separately; assay: Solubility in water; assay type: physicochemical; conditions: read-out: S

solubility [mg/mL] | Structure (SMILES)
20 (≈ 62.2 mM) | CC(=O)OCC(CCn1cnc2cnc(N)nc21)COC(C)=O [FAMCICLOVIR]

tested on: Mus musculus; assay: Concentration of 9-[4-Hydroxy-3-(hydroxymethyl)but-1-yl)guanine in blood of mice after 0.25 hours upon oral administration; assay type: functional, organism-based; conditions: not given; in short: as §2

Structure (SMILES) | Concentration [µM]
Nc1nc(O)c2ncn(CCC(CO)CO)c2n1 | 4.9
Nc1nc(OCc2ccccc2)c2ncn(CCC(CO)CO)c2n1 | 1.8
CCC(=O)OCC(CCn1cnc2cnc(N)nc21)COC(=O)CC | 79
Nc1ncc2ncn(CCC(CO)CO)c2n1 [6-DEOXY PENCICLOVIR] | 16
CC(=O)OCC(CCn1cnc2cnc(N)nc21)COC(C)=O [FAMCICLOVIR] | 74
CC1(C)OCC(CCn2cnc3cnc(N)nc32)CO1 | 33
Nc1ncc2ncn(CCC(CO)COP(=O)(O)O)c2n1 (stereo unspecified) | 8.7

tested on: Mus musculus; assay: Concentration of 2-Amino-9-(4-hydroxy-3-hydroxymethyl)but-1-yl)purine in blood of mice after 0.25 hours upon oral administration; assay type: functional, organism-based; conditions: not given; in short: as §1

Structure (SMILES) | Concentration [µM]
Nc1nc(OCc2ccccc2)c2ncn(CCC(CO)CO)c2n1 | 3
CCC(=O)OCC(CCn1cnc2cnc(N)nc21)COC(=O)CC | 92
Nc1ncc2ncn(CCC(CO)CO)c2n1 [6-DEOXY PENCICLOVIR] | 8
CC(=O)OCC(CCn1cnc2cnc(N)nc21)COC(C)=O [FAMCICLOVIR] | 69
CC1(C)OCC(CCn2cnc3cnc(N)nc32)CO1 | 33
Nc1ncc2ncn(CCC(CO)COP(=O)(O)O)c2n1 (stereo unspecified) | 4

tested on: Mus musculus; assay: Concentration of 9-[4-Hydroxy-3-(hydroxymethyl)but-1-yl)guanine in blood of mice after 3 hours upon oral administration; assay type: functional, organism-based; conditions: not given; in short: as §2

Structure (SMILES) | Concentration [µM]
Nc1nc(O)c2ncn(CCC(CO)CO)c2n1 | 1.1
Nc1nc(OCc2ccccc2)c2ncn(CCC(CO)CO)c2n1 | 0.5
CCC(=O)OCC(CCn1cnc2cnc(N)nc21)COC(=O)CC | 2.1
Nc1ncc2ncn(CCC(CO)CO)c2n1 [6-DEOXY PENCICLOVIR] | 3.2
CC(=O)OCC(CCn1cnc2cnc(N)nc21)COC(C)=O [FAMCICLOVIR] | 1.1
CC1(C)OCC(CCn2cnc3cnc(N)nc32)CO1 | 3.2

tested on: Mus musculus; assay: Concentration of 2-Amino-9-(4-hydroxy-3-hydroxymethyl)but-1-yl)purine in blood of mice after 3 hours upon oral administration; assay type: functional, organism-based; conditions: not given; in short: as §1

Structure (SMILES) | Concentration [µM]
Nc1nc(OCc2ccccc2)c2ncn(CCC(CO)CO)c2n1 | < 1
CCC(=O)OCC(CCn1cnc2cnc(N)nc21)COC(=O)CC | < 1
Nc1ncc2ncn(CCC(CO)CO)c2n1 [6-DEOXY PENCICLOVIR] | 1
CC(=O)OCC(CCn1cnc2cnc(N)nc21)COC(C)=O [FAMCICLOVIR] | < 1
CC1(C)OCC(CCn2cnc3cnc(N)nc32)CO1 | 1
Nc1ncc2ncn(CCC(CO)COP(=O)(O)O)c2n1 (stereo unspecified) | 1
